Shown are actives, neighbours in structure and some others; about 3.5% of the full set was active somewhere.
MrgX1 antagonist = human MrgX1 receptor antagonism, primary screen. B-score at 10 µM. Q96LB2. 310,000 compounds, 1.3% hits. MRGX1-HEK293 calcium flux, Fluo-4, BAM8-22 antagonism; active compounds read low;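 active = calcium-response B-score plate-corrected more than 3 library SD below zero, starting fluorescence within 5 deviations, no agonist response on first addition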;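 also: peak minus trough fluorescence over baseline after final BAM8-22 challenge near maximal dose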
Target sequence (Q96LB2 whole entry, looked up): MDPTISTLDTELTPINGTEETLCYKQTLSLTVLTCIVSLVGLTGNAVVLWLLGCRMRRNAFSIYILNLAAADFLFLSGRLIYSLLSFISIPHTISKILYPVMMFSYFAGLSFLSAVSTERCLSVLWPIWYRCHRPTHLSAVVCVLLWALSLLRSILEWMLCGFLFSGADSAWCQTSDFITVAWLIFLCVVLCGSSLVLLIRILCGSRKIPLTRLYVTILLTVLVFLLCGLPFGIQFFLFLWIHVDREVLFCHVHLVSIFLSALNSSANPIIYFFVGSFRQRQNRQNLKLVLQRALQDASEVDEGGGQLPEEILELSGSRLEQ
RGS4 pot = potentiators or activators of RGS4 | HEK293 M3R/inducible RGS4, carbachol calcium flux Fluo4; active compounds read low | B-score at 10 µM | 310,000 compounds, 0.92% hits;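 active = B-score of the integrated calcium signal more than 4 SD below the library mean, with starting fluorescence not abnormally high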;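 also: negative B-score means reduced calcium response which marks RGS4 activation or potentiation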
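Detection: kinetic calcium fluorescence imaging with Fluo4-AM dye, 2 µM / Material: HEK293 cells with stable M3R and inducible RGS4 / Schedule: recording 10 s baseline at 1 Hz, 100 s post-agonist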
MrgX1 agonist = human MrgX1 receptor agonism, primary screen; Q96LB2; MrgX1-HEK293 cells, Fluo-4 calcium fluorescence, agonist mode; active compounds read high; B-score at 10 µM; 310,000 compounds, 0.44% hits;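 active = calcium response B-score plate-corrected fluorescence ratio at least 3 library SD, with starting fluorescence B-score inside 5 SD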
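Test system: HEK293 cells stably expressing human MrgX1 receptor; Input: fifteen thousand cells per well; Dosing: compound delivered in addition one of three; Schedule: overnight seeding, then 1 h dark dye loading; Technique: Fluo-4 NW calcium fluorescence; Measure: B-scored fluorescence response ratio; Controls: positive and negative controls per plate.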
RGS4 inh = inhibitors of human RGS4; P49798; B-score at 10 µM; HEK293 M3R/RGS4 inducible, Fluo-4 calcium flux; active compounds read high; triggered by carbachol at its EC20; 310,000 compounds, 0.45% hits;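 active = B-score, a plate-corrected calcium signal, over three deviations above library mean, with baseline fluorescence within five deviations of library mean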;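 also: RGS4 expression induced by doxycycline in cells with stable M3 receptor; B-score is computed from the integrated fluorescence ratio over baseline after carbachol; higher B-score means a larger calcium signal and so more RGS4 inhibition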
Target sequence (P49798 whole entry, looked up): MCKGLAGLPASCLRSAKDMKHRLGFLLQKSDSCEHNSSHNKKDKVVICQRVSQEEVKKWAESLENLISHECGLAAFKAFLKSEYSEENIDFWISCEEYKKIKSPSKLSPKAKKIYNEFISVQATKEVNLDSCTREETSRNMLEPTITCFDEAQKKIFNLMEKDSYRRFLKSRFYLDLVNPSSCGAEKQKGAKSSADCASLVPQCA
MrgX1 PAM = allosterically activates human MrgX1 receptor signaling | Q96LB2 | MrgX1-HEK293, Fluo-4 calcium flux, FDSS; active compounds read high | B-score at 10 µM | 310,000 compounds, 0.63% hits | AID 588675;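 active = plate-corrected calcium response at least 3 library SD above typical, normal starting fluorescence, not activating the receptor alone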;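 also: compound read alongside a low EC10 to EC30 dose of BAM8-22 agonist; peak minus trough fluorescence over baseline measured at the second addition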
MrgX1 ag reconf = reconfirmed activator of human MrgX1 receptor signaling. shares compounds with MrgX1 agonist. AID 602412. MrgX1-HEK293, Fluo-4 calcium fluorescence, FDSS. activation, % at 10 µM. 600 compounds, 78% hits;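 active = calcium signal rise, corrected for plate position, at least 3 library SD high, with starting brightness within 5 such deviations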
HEK293 Ca flux = counter-screen for MrgX1 antagonists: effect in parental HEK293 cells | shares compounds with MrgX1 antagonist | Fluo-4 calcium fluorescence, FDSS | fluorescence ratio F(max-min)/F0 at 10 µM | 4,000 compounds, 2% hits;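 active = duplicate-averaged calcium fluorescence ratio at least three times the standard deviation of buffer wells, a nonspecific response in parental cells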
HEK293 Ca counter = MrgX1 allosteric activator counter-screen hit in parental HEK293 cells | fluorescence ratio F(max-min)/F0 at 10 µM | shares compounds with MrgX1 antagonist | 4,000 compounds, 0.4% hits | parental HEK293 calcium flux, Fluo-4 fluorescence ratio; active compounds read high;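 active = calcium fluorescence ratio, averaged over duplicates, at least 3 SD of the buffer-well ratio, meaning a nonspecific response in receptor-free cells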;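 also: untransfected parental HEK293 lacking MrgX1 used as counterscreen for MrgX1 allosteric activators; fluorescence change taken during the second addition on a kinetic imager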
HEK293 Ca cntr2 = MrgX1 activator counter-screen hit in parental HEK293 cells; shares compounds with MrgX1 antagonist; Fluo-4 calcium fluorescence (FDSS); active compounds read high; fluorescence ratio F(max-min)/F0 at 10 µM; 4,000 compounds, 8.7% hits; AID 624115;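 active = calcium fluorescence ratio at least three times the spread of buffer wells, meaning a non-specific response in parental cells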
Numbers stand for hits.

COc1cccc(Nc2nc3ccccc3n3nnnc23)c1 was read as MrgX1 antagonist inactive, RGS4 pot inactive, MrgX1 agonist 31.5, RGS4 inh inactive, MrgX1 PAM inactive, MrgX1 ag reconf 124.8%, HEK293 Ca flux inactive, HEK293 Ca counter inactive and HEK293 Ca cntr2 inactive.
`COc1ccnc(CSC(N)=Nc2ccccc2C(F)(F)F)c1` gave MrgX1 antagonist inactive, RGS4 pot inactive, MrgX1 agonist 33, RGS4 inh inactive, MrgX1 PAM inactive, MrgX1 ag reconf 102%, HEK293 Ca flux inactive, HEK293 Ca counter inactive and HEK293 Ca cntr2 inactive.
For O/C(=C\c1ccc2ccccc2n1)c1ccncc1 the results were MrgX1 antagonist inactive, RGS4 pot inactive, MrgX1 agonist 64, RGS4 inh inactive, MrgX1 PAM inactive, MrgX1 ag reconf 355%, HEK293 Ca flux inactive, HEK293 Ca counter inactive and HEK293 Ca cntr2 127.
`Fc1cccc(Cl)c1CN1CCN(c2nc3ccccc3s2)CC1` gave MrgX1 antagonist inactive, RGS4 pot inactive, MrgX1 agonist 31, RGS4 inh inactive, MrgX1 PAM inactive, MrgX1 ag reconf 224%, HEK293 Ca flux inactive, HEK293 Ca counter inactive and HEK293 Ca cntr2 inactive.
CC(=O)Nc1cccc(-c2csc(Nc3ccc(Cl)cn3)n2)c1 was read as MrgX1 antagonist inactive, RGS4 pot inactive, MrgX1 agonist inactive, RGS4 inh inactive and MrgX1 PAM inactive.
CCC1(C)Cc2ccccc2-c2nc(NCCO)n(-c3ccc(C)cc3)c(=O)c21 (stereo unspecified) was read as MrgX1 antagonist inactive, RGS4 pot inactive, MrgX1 agonist 39, RGS4 inh inactive, MrgX1 PAM inactive, MrgX1 ag reconf 173%, HEK293 Ca flux inactive, HEK293 Ca counter inactive and HEK293 Ca cntr2 56.
Screening O=C1Cc2ccccc2Sc2ccc(O)cc21 returned MrgX1 antagonist inactive, RGS4 pot inactive, MrgX1 agonist 29.2, RGS4 inh inactive, MrgX1 PAM inactive, MrgX1 ag reconf 114.0%, HEK293 Ca flux inactive, HEK293 Ca counter inactive and HEK293 Ca cntr2 inactive.
`Cc1onc(-c2ccccc2)c1C(=O)NNC(=S)NC(=O)c1ccc2c(c1)OCO2` gave MrgX1 antagonist inactive, RGS4 pot inactive, MrgX1 agonist 76.5, RGS4 inh inactive, MrgX1 PAM inactive, MrgX1 ag reconf 412.2%, HEK293 Ca flux inactive, HEK293 Ca counter inactive and HEK293 Ca cntr2 104.
`Cn1c(=O)c(C(=O)NNC(=O)c2ccccc2F)c(O)c2ccccc21` gave MrgX1 antagonist inactive, RGS4 pot inactive, MrgX1 agonist 65, RGS4 inh inactive, MrgX1 PAM inactive, MrgX1 ag reconf 405%, HEK293 Ca flux inactive, HEK293 Ca counter inactive and HEK293 Ca cntr2 71.
`CCOc1ccccc1N(CC(=O)N1CCOCC1)S(=O)(=O)c1ccccc1` gave MrgX1 antagonist inactive, RGS4 pot inactive, MrgX1 agonist 138, RGS4 inh inactive, MrgX1 PAM inactive, MrgX1 ag reconf 541%, HEK293 Ca flux inactive, HEK293 Ca counter inactive and HEK293 Ca cntr2 103.
For O=C(Cc1ccc(F)cc1)Nc1nc(-c2ccc(F)c(F)c2)cs1 the results were MrgX1 antagonist inactive, RGS4 pot inactive, MrgX1 agonist inactive, RGS4 inh inactive and MrgX1 PAM inactive.
Screening CC1(C)CC(=O)C(=Cc2cn(CCC#N)nc2-c2ccc(Cl)cc2)C(=O)C1 returned MrgX1 antagonist inactive, RGS4 pot inactive, MrgX1 agonist inactive, RGS4 inh inactive and MrgX1 PAM inactive.
`O=C(NC1CC2CCCC(C1)N2C(=S)NCCc1ccccc1)C1CC1` (stereo unspecified) gave MrgX1 antagonist inactive, RGS4 pot inactive, MrgX1 agonist inactive, RGS4 inh inactive and MrgX1 PAM inactive.
For O=C(NC(=S)NNC(=O)c1ccccc1O)c1cccs1 the results were MrgX1 antagonist inactive, RGS4 pot inactive, MrgX1 agonist 132, RGS4 inh inactive, MrgX1 PAM inactive, MrgX1 ag reconf 358.4%, HEK293 Ca flux inactive, HEK293 Ca counter inactive and HEK293 Ca cntr2 71.5.
Nc1ncccc1OCc1ccc(Cl)c(Cl)c1 was read as MrgX1 antagonist inactive, RGS4 pot inactive, MrgX1 agonist 41, RGS4 inh inactive, MrgX1 PAM inactive, MrgX1 ag reconf 172%, HEK293 Ca flux inactive, HEK293 Ca counter inactive and HEK293 Ca cntr2 inactive.
Nc1nc(-c2ccc3c(c2)CCO3)cs1 was read as MrgX1 antagonist inactive, RGS4 pot inactive, MrgX1 agonist 38, RGS4 inh inactive, MrgX1 PAM inactive, MrgX1 ag reconf 175%, HEK293 Ca flux inactive, HEK293 Ca counter inactive and HEK293 Ca cntr2 inactive.
CCOC(=O)Cc1csc(SCC(=O)NC2CCCC(C)C2C)n1 (stereo unspecified) was read as MrgX1 antagonist inactive, RGS4 pot inactive, MrgX1 agonist inactive, RGS4 inh inactive and MrgX1 PAM inactive.
For COc1cc(C(=O)NNC(=S)NC(=O)c2ccccc2C)cc(OC)c1OC the results were MrgX1 antagonist inactive, RGS4 pot inactive, MrgX1 agonist 120, RGS4 inh inactive, MrgX1 PAM inactive, MrgX1 ag reconf 362%, HEK293 Ca flux inactive, HEK293 Ca counter inactive and HEK293 Ca cntr2 89.
For Cc1c(CCOC(=O)C23CC4CC(CC(C)(C4)C2)C3)sc[n+]1CC(=O)c1ccccc1 the results were MrgX1 antagonist inactive, RGS4 pot inactive, MrgX1 agonist inactive, RGS4 inh inactive and MrgX1 PAM inactive.
`CCN(CC)C(=O)CSc1ncnc2c(-c3ccc(OC)cc3)nsc12` gave MrgX1 antagonist inactive, RGS4 pot inactive, MrgX1 agonist inactive, RGS4 inh inactive and MrgX1 PAM inactive.
`CC1=NNC(=O)C1C(c1ccc(Cl)cc1)C(C#N)C#N` (stereo unspecified) gave MrgX1 antagonist inactive, RGS4 pot inactive, MrgX1 agonist inactive, RGS4 inh inactive and MrgX1 PAM inactive.
Screening CC(C)Oc1ccc(C(=O)CCN2CCOCC2)cc1 returned MrgX1 antagonist inactive, RGS4 pot inactive, MrgX1 agonist 65.5, RGS4 inh inactive, MrgX1 PAM inactive, MrgX1 ag reconf inactive, HEK293 Ca flux inactive, HEK293 Ca counter inactive and HEK293 Ca cntr2 inactive.
CC(=O)COc1cccc2ccc(/C=C/c3ccc(Br)s3)nc12 was read as MrgX1 antagonist inactive, RGS4 pot inactive, MrgX1 agonist 38, RGS4 inh inactive, MrgX1 PAM inactive, MrgX1 ag reconf 163%, HEK293 Ca flux inactive, HEK293 Ca counter inactive and HEK293 Ca cntr2 49.

Bioassay records deposited in PubChem by Johns Hopkins Ion Channel Center.
